Here are results for two substances from PMC7079113 (Diabetes, Obesity & Metabolism, 2019).

The conditions of data set [1]: LC–MS/MS; for AUCins.0‐6h of M1, geometric mean (90% CI) / AUCins.6‐30h of M1, geometric mean (90% CI): secondary PK endpoint, 87 US IG; for AUCins.0‐6h of M1, geometric mean (90% CI): N = 85 MYL-1501D, 84 EU IG; for AUCins.6‐30h of M1, geometric mean (90% CI): N = 87 MYL-1501D, 86 EU IG.
Data set [2] is described as follows: Single-dose safety and local tolerability. The format is in vivo, patients with type 1 diabetes mellitus (human). The note with it: for Hypoglycaemic events at various time points after the clamp period: > 30 hours after injection, considered a side effect of the patients' usual insulin treatment; for Number of AEs during or after administration / Patients who experienced AEs during or after administration / Patients who experienced AEs during or after administration, percentage: safety population N = 114. In a few lines: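 Randomised crossover in which each patient received three insulin glargine preparations as single s.c. 0.4 U/kg doses, at visits 5–28 days apart (minimum 5-day washout). Each dose was given under a 30-h automated euglycaemic clamp. Safety and injection-site tolerability were assessed at each visit: AEs, haematology, biochemistry, urinalysis, physical exam, vital signs, ECGs and blood glucose. Hypoglycaemia was graded severe/symptomatic/asymptomatic. Results were summarised descriptively.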

For data set [3] the following is noted: ELISA, ratio of treatments vs US IG.
Data set [4] concerns glucose infusion rate. Kind of data set: 30-hour automated euglycaemic clamp. The format is in vivo, patients with type 1 diabetes mellitus (human). The following applies: for AUCGIR0–6h, geometric mean (90% CI): 0-6 h; for AUCGIR0–6h, geometric mean (90% CI) / AUCGIR6–30h, geometric mean (90% CI): N = 111 MYL-1501D, 111 US IG, 113 EU IG; for AUCGIR6–30h, geometric mean (90% CI): 6-30 h.

The mark [5] stands for this setting: vs US IG, N = 74 (MYL-1501D), 72 (EU IG).
Where [6] appears, read: secondary PD, vs US IG, N = 111.

Marks after values point to notes of the source that are not given here.

insulin glargine [EU IG]: the “AUCins.0‐6h of M1, geometric LS mean ratio (90% CI) vs US IG” value in data set [1] (vs US IG, N = 73 (MYL-1501D), 71 (EU IG)) was 1.06 (0.93–1.20). For the same substance, in data set [1] (setting [5]), the “AUCins.0–30h of M1, geometric LS mean ratio (90% CI) vs US IG” value was 1.01 (0.94–1.08); the “AUCins.6‐30h of M1, geometric LS mean ratio (90% CI) vs US IG” value is recorded as 1.00 (0.93–1.08); the “Cins.max of M1, geometric LS mean ratio (90% CI) vs US IG” value is listed as 1.02 (0.96–1.08). In data set [1], the “AUCins.0‐6h of M1, geometric mean (90% CI)” value is reported as 203 (180–229) pmol·h/L and the “AUCins.6‐30h of M1, geometric mean (90% CI)” value is listed as 1088 (1001–1181) pmol·h/L. Moreover, the “Hypoglycaemic events at various time points after the clamp period” value in data set [2] was “six”. In addition, in data set [2] (single s.c. 0.4 U/kg), the Tolerability entry is “generally well tolerated”; the “Number of AEs during or after administration” value is recorded as 34 AEs; the “Patients who experienced AEs during or after administration” value came out at 24 patients; the “Patients who experienced AEs during or after administration, percentage” value is reported as 21.1%. Also, the “AUCins.0–30h, geometric LS mean ratio (90% CI) vs US IG” value in data set [3] (N = 107) was 1.02 (0.95–1.09). Further, the “Cins.max, geometric LS mean ratio (90% CI) vs US IG” value in data set [3] (N = 110) is on record as 1.00 (0.93–1.08). Also, the “AUCGIR0–30h (secondary analysis), geometric LS mean ratio (90% CI) vs US IG” value in data set [4] (including very low response profiles, linear mixed model, vs US IG, n = 111) is reported as 0.96 (0.77–1.20) ^e. For the same substance, the “GIRmax, geometric LS mean ratio (90% CI) vs US IG” value in data set [4] (primary PD, vs US IG, N = 102) was 0.98 (0.90–1.07). In data set [4] (secondary PD), the “AUCGIR0–6h, geometric mean (90% CI)” value is given as 72.8 (49.4–107) mg/kg and the “AUCGIR6–30h, geometric mean (90% CI)” value is 567 (418–769) mg/kg. In data set [4] (setting [6]), the “AUCGIR0–6h, geometric LS mean ratio (90% CI) vs US IG” value is 0.82 (0.55–1.23) and the “AUCGIR6–30h, geometric LS mean ratio (90% CI) vs US IG” value was 1.09 (0.79–1.48).

Regarding insulin glargine [US IG], in data set [1], the “AUCins.0‐6h of M1, geometric mean (90% CI)” value was 192 (171–217) pmol·h/L and the “AUCins.6‐30h of M1, geometric mean (90% CI)” value is given as 1086 (1000–1179) pmol·h/L. Moreover, the “Hypoglycaemic events at various time points after the clamp period” value in data set [2] stood at 16. Also, in data set [2] (mild, single s.c. 0.4 U/kg), the Injection site reactions entry was “one”. Also, in data set [2] (single s.c. 0.4 U/kg), the Tolerability result is “generally well tolerated”; the “Number of AEs during or after administration” value came to 34 AEs; the “Patients who experienced AEs during or after administration” value turned out to be 20 patients; the “Patients who experienced AEs during or after administration, percentage” value was 17.9%. Besides, in data set [4] (secondary PD), the “AUCGIR0–6h, geometric mean (90% CI)” value was 88.3 (59.7–131) mg/kg and the “AUCGIR6–30h, geometric mean (90% CI)” value is 522 (384–710) mg/kg.
